Laboratory results published in ChEMBL document CHEMBL1142195, “A novel nonnucleoside analogue that inhibits human immunodeficiency virus type 1 isolates resistant to current nonnucleoside reverse transcriptase inhibitors” (Antimicrob Agents Chemother, 2007).

How the values were obtained:
Assay type in all cases: functional
[1] = system: Human immunodeficiency virus 1; experiment: Antiviral activity against HIV1 isolate with RT 101Q, 103R mutation relative to wild type
[2] = system: Human immunodeficiency virus 1; experiment: Antiviral activity against HIV1 isolate with RT 103N, 106M mutation relative to wild type
[3] = system: Human immunodeficiency virus 1; experiment: Antiviral activity against HIV1 isolate with RT 101E, 181C, 190A mutation relative to wild type
[4] = system: Human immunodeficiency virus 1; experiment: Antiviral activity against HIV1 isolate with RT 103Q mutation relative to wild type
Summary of the method: (§1)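 Mutant RT clones built in pNL4-3.Luc.R−E− reporter, VSV-G-pseudotyped, single-round infection of HeLa-JC53 cells (15,000/well, MOI 0.03) with 1:4 serial compound dilutions in DMEM (phenol red-free), 2% FBS, 0.2% final DMSO; 48 h at 37°C, 5% CO2; luciferase chemiluminescence read-out. Fold change in EC50 relative to wild-type virus; mean of two tests.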

[5] = system: Human immunodeficiency virus 1; experiment: Antiviral activity against HIV1 isolate with RT 106A, F227L mutation relative to wild type; summary of the method: as §1
[6] = system: Human immunodeficiency virus 1; experiment: Antiviral activity against HIV1 isolate with RT 101P, 103N mutation relative to wild type
[7] = system: Human immunodeficiency virus 1; experiment: Antiviral activity against HIV1 isolate with RT 106I, 188L mutation relative to wild type; summary of the method: as §1
[8] = system: Human immunodeficiency virus 1; experiment: Antiviral activity against HIV1 isolate with RT 98G, 103N, 181C, 190A mutation relative to wild type; summary of the method: as §1
[9] = system: Human immunodeficiency virus 1; experiment: Antiviral activity against HIV1 isolate with RT 101E, 108I, 181C, 190A mutation relative to wild type
[10] = system: Human immunodeficiency virus 1; experiment: Antiviral activity against HIV1 isolate with RT 103N, 190S mutation relative to wild type; summary of the method: as §1
[11] = system: Human immunodeficiency virus 1; experiment: Antiviral activity against HIV1 isolate with RT 101Q mutation relative to wild type
[12] = system: Human immunodeficiency virus 1; experiment: Antiviral activity against HIV1 isolate with RT 100I, 103N mutation relative to wild type
[13] = system: Human immunodeficiency virus 1; experiment: Antiviral activity against HIV1 isolate with RT 103N, 188H mutation relative to wild type
[14] = system: Human immunodeficiency virus 1; experiment: Antiviral activity against HIV1 isolate with RT 101E, 181C, 190S mutation relative to wild type
[15] = system: Human immunodeficiency virus 1; experiment: Antiviral activity against HIV1 isolate with RT 227L mutation relative to wild type; summary of the method: as §1
[16] = system: Human immunodeficiency virus 1; experiment: Antiviral activity against HIV1 isolate with RT 188L mutation relative to wild type; summary of the method: as §1
[17] = system: Human immunodeficiency virus 1; experiment: Antiviral activity against HIV1 isolate with RT 103N, 238T mutation relative to wild type; summary of the method: as §1
[18] = system: Human immunodeficiency virus 1; experiment: Antiviral activity against HIV1 isolate with RT 108I, 181C, 190A mutation relative to wild type; summary of the method: as §1
[19] = system: Human immunodeficiency virus 1; experiment: Antiviral activity against HIV1 isolate with RT 190E mutation relative to wild type; summary of the method: as §1
[20] = system: Human immunodeficiency virus 1; experiment: Antiviral activity against HIV1 isolate with RT 181C, 190A mutation relative to wild type; summary of the method: as §1
[21] = system: Human immunodeficiency virus 1; experiment: Antiviral activity against HIV1 isolate with RT 238N mutation relative to wild type; summary of the method: as §1
[22] = system: Human immunodeficiency virus 1; experiment: Antiviral activity against HIV1 isolate with RT 179T mutation relative to wild type; summary of the method: as §1
[23] = system: Human immunodeficiency virus 1; experiment: Antiviral activity against HIV1 isolate with RT 101Q, 103N, 225H mutation relative to wild type
[24] = system: Human immunodeficiency virus 1; experiment: Antiviral activity against HIV1 isolate with RT 101E, 190A mutation relative to wild type
[25] = system: Human immunodeficiency virus 1; experiment: Antiviral activity against HIV1 isolate with RT 106L, 188L mutation relative to wild type; summary of the method: as §1
[26] = system: Human immunodeficiency virus 1; experiment: Antiviral activity against HIV1 isolate with RT 190A mutation relative to wild type; summary of the method: as §1
[27] = system: Human immunodeficiency virus 1; experiment: Antiviral activity against HIV1 isolate with RT 106A, 181C mutation relative to wild type; summary of the method: as §1
[28] = system: Human immunodeficiency virus 1; experiment: Antiviral activity against HIV1 isolate with RT 100F mutation relative to wild type
[29] = system: Human immunodeficiency virus 1; experiment: Antiviral activity against HIV1 isolate with RT 106I mutation relative to wild type; summary of the method: as §1
[30] = system: Human immunodeficiency virus 1; experiment: Antiviral activity against HIV1 isolate with RT 179E mutation relative to wild type; summary of the method: as §1
[31] = system: Human immunodeficiency virus 1; experiment: Antiviral activity against HIV1 isolate with RT 101Q, 181C, 190A mutation relative to wild type
[32] = system: Human immunodeficiency virus 1; experiment: Antiviral activity against HIV1 isolate with RT 181V mutation relative to wild type; summary of the method: as §1
[33] = system: Human immunodeficiency virus 1; experiment: Antiviral activity against HIV1 isolate with RT 179D, 181C mutation relative to wild type; summary of the method: as §1
[34] = system: Human immunodeficiency virus 1; experiment: Antiviral activity against HIV1 isolate with RT 103N, 108I, 181C mutation relative to wild type
[35] = system: Human immunodeficiency virus 1; experiment: Antiviral activity against HIV1 isolate with RT 101E, 190S mutation relative to wild type
[36] = system: Human immunodeficiency virus 1; experiment: Antiviral activity against HIV1 isolate with RT 236L mutation relative to wild type; summary of the method: as §1
[37] = system: Human immunodeficiency virus 1; experiment: Antiviral activity against HIV1 isolate with RT 98G, 100I, 103N mutation relative to wild type; summary of the method: as §1
[38] = system: Human immunodeficiency virus 1; experiment: Antiviral activity against HIV1 isolate with RT 103N mutation relative to wild type
[39] = system: Human immunodeficiency virus 1; experiment: Antiviral activity against HIV1 isolate with RT 98G mutation relative to wild type; summary of the method: as §1
[40] = system: Human immunodeficiency virus 1; experiment: Antiviral activity against HIV1 isolate with RT 103N, 108I, 190A mutation relative to wild type
[41] = system: Human immunodeficiency virus 1; experiment: Antiviral activity against HIV1 isolate with RT 101E, 103N mutation relative to wild type
[42] = system: Human immunodeficiency virus 1; experiment: Antiviral activity against HIV1 isolate with RT 98G, 181C mutation relative to wild type; summary of the method: as §1
[43] = system: Human immunodeficiency virus 1; experiment: Antiviral activity against HIV1 isolate with RT 98G, 108I, 181C mutation relative to wild type; summary of the method: as §1
[44] = system: Human immunodeficiency virus 1; experiment: Antiviral activity against HIV1 isolate with RT 98G, 103N mutation relative to wild type; summary of the method: as §1
[45] = system: Human immunodeficiency virus 1; experiment: Antiviral activity against HIV1 isolate with RT 101H mutation relative to wild type
[46] = system: Human immunodeficiency virus 1; experiment: Antiviral activity against HIV1 isolate with RT 101P, 190A mutation relative to wild type
[47] = system: Human immunodeficiency virus 1; experiment: Antiviral activity against HIV1 isolate with RT 106A, 190A mutation relative to wild type; summary of the method: as §1
[48] = system: Human immunodeficiency virus 1; experiment: Antiviral activity against HIV1 isolate with RT 103N, 106A mutation relative to wild type
[49] = system: Human immunodeficiency virus 1; experiment: Antiviral activity against HIV1 isolate with RT 103N, 188L mutation relative to wild type
[50] = system: Human immunodeficiency virus 1; experiment: Antiviral activity against HIV1 isolate with RT 98G, 101E, 181C, 190A mutation relative to wild type; summary of the method: as §1
[51] = system: Human immunodeficiency virus 1; experiment: Antiviral activity against HIV1 isolate with RT 103S mutation relative to wild type; summary of the method: as §1
[52] = system: Human immunodeficiency virus 1; experiment: Antiviral activity against HIV1 isolate with RT 101E, 181C mutation relative to wild type
[53] = system: Human immunodeficiency virus 1; experiment: Antiviral activity against HIV1 isolate with RT 101E mutation relative to wild type
[54] = system: Human immunodeficiency virus 1; experiment: Antiviral activity against HIV1 isolate with RT 103S, 190A mutation relative to wild type; summary of the method: as §1
[55] = system: Human immunodeficiency virus 1; experiment: Antiviral activity against HIV1 isolate with RT 98G, 103N, 108I mutation relative to wild type; summary of the method: as §1
[56] = system: Human immunodeficiency virus 1; experiment: Antiviral activity against HIV1 isolate with RT 179D, 188L mutation relative to wild type; summary of the method: as §1

Cc1ccnc2c1NC(=O)c1cccnc1N2C1CC1 [NEVIRAPINE]
Fold change [1]: 1.3 | Fold change [2]: >100 | Fold change [3]: >100 | Fold change [4]: 1 | Fold change [5]: >100 | Fold change [6]: >100 | Fold change [7]: >100 | Fold change [8]: >100 | Fold change [9]: >100 | Fold change [10]: >100 | Fold change [11]: 2.8 | Fold change [12]: 42 | Fold change [13]: >100 | Fold change [14]: >100 | Fold change [15]: 2.1 | Fold change [16]: >100 | Fold change [17]: >100 | Fold change [18]: >100 | Fold change [19]: >100 | Fold change [20]: >100 | Fold change [21]: 1.9 | Fold change [22]: 0.5 | Fold change [23]: >100 | Fold change [24]: >100 | Fold change [25]: >100 | Fold change [26]: >100 | Fold change [27]: >100 | Fold change [28]: 2.4 | Fold change [29]: 1.1 | Fold change [30]: 1.9 | Fold change [31]: >100 | Fold change [32]: >100 | Fold change [33]: >100 | Fold change [34]: >100 | Fold change [35]: >100 | Fold change [36]: 0.5 | Fold change [37]: >100 | Fold change [38]: 51 | Fold change [39]: 5.9 | Fold change [40]: >100 | Fold change [41]: >100 | Fold change [42]: >100 | Fold change [43]: >100 | Fold change [44]: >100 | Fold change [45]: 12 | Fold change [46]: >100 | Fold change [47]: >100 | Fold change [48]: >100 | Fold change [49]: >100 | Fold change [50]: >100 | Fold change [51]: 39 | Fold change [52]: >100 | Fold change [53]: 42 | Fold change [54]: >100 | Fold change [55]: >100 | Fold change [56]: >100

NS(=O)(=O)c1ccc(NC(=O)CSc2nnc(Br)n2-c2ccc(C3CC3)c3ccccc23)c(Cl)c1
Fold change [1]: 0.6 | Fold change [2]: 12 | Fold change [3]: >100 | Fold change [4]: 1.4 | Fold change [5]: >100 | Fold change [6]: 2.2 | Fold change [7]: 62 | Fold change [8]: 82 | Fold change [9]: >100 | Fold change [10]: 18 | Fold change [11]: 2.2 | Fold change [12]: 0.9 | Fold change [13]: 3.5 | Fold change [14]: >100 | Fold change [15]: 0.47 | Fold change [16]: 11 | Fold change [17]: 0.6 | Fold change [18]: >100 | Fold change [19]: >100 | Fold change [20]: >100 | Fold change [21]: 0.7 | Fold change [22]: 1.3 | Fold change [23]: 3.9 | Fold change [24]: 83 | Fold change [25]: >100 | Fold change [26]: 13 | Fold change [27]: 16 | Fold change [28]: 1.8 | Fold change [29]: 0.9 | Fold change [30]: 2.4 | Fold change [31]: >100 | Fold change [32]: 20 | Fold change [33]: >100 | Fold change [34]: 6.2 | Fold change [35]: 16 | Fold change [36]: 0.9 | Fold change [37]: 1.4 | Fold change [38]: 0.7 | Fold change [39]: 2.4 | Fold change [40]: 20 | Fold change [41]: 0.9 | Fold change [42]: 11 | Fold change [43]: 15 | Fold change [44]: 4.4 | Fold change [45]: 2.5 | Fold change [46]: 92 | Fold change [47]: >100 | Fold change [48]: 2.6 | Fold change [49]: 3.9 | Fold change [50]: 65 | Fold change [51]: 2.7 | Fold change [52]: >100 | Fold change [53]: 11 | Fold change [54]: >100 | Fold change [55]: 2.2 | Fold change [56]: >100
